Experimental data as given in ChEMBL document CHEMBL4330069, “Boosting the efficacy of anti-MRSA β-lactam antibiotics via an easily accessible, non-cytotoxic and orally bioavailable FtsZ inhibitor” (Eur J Med Chem, 2019).
Values after ≈ are worked out from the molar mass of the structure shown. Active and inactive are the calls of the source.

Experiments:
Staphylococcus aureus [1] = test: Antibacterial activity against multidrug-resistant Staphylococcus aureus isolate 2895 by broth microdilution assay; assay type: functional
Method in brief: (§1)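 Broth microdilution MIC per CLSI guidelines against clinical MRSA isolates, for β-lactams and test compound alone and in combination. Compounds were dissolved in DMSO. Growth was read by eye, in duplicate. FIC index = FIC(compound) + FIC(drug); synergy defined as FIC index ≤0.5.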

Staphylococcus aureus [2] = test: Antibacterial activity against multidrug-resistant Staphylococcus aureus isolate 1344 by broth microdilution assay; assay type: functional; method in brief: as §1
Staphylococcus aureus [3] = test: Antibacterial activity against multidrug-resistant Staphylococcus aureus isolate 2728 by broth microdilution assay; assay type: functional; method in brief: as §1
Staphylococcus aureus [4] = test: Antibacterial activity against multidrug-resistant Staphylococcus aureus isolate 358 by broth microdilution assay; assay type: functional; method in brief: as §1
Staphylococcus aureus [5] = test: Antibacterial activity against multidrug-resistant Staphylococcus aureus isolate 2516 by broth microdilution assay; assay type: functional; method in brief: as §1
Staphylococcus aureus [6] = test: Antibacterial activity against multidrug-resistant Staphylococcus aureus isolate 1449 by broth microdilution assay; assay type: functional; method in brief: as §1
Staphylococcus aureus [7] = test: Antibacterial activity against multidrug-resistant Staphylococcus aureus isolate 231 by broth microdilution assay; assay type: functional; method in brief: as §1
Staphylococcus aureus [8] = test: Antibacterial activity against multidrug-resistant Staphylococcus aureus isolate 3411 by broth microdilution assay; assay type: functional; method in brief: as §1
Staphylococcus aureus [9] = test: Antibacterial activity against multidrug-resistant Staphylococcus aureus isolate 2973 by broth microdilution assay; assay type: functional; method in brief: as §1
Staphylococcus aureus [10] = test: Antibacterial activity against multidrug-resistant Staphylococcus aureus isolate 3332 by broth microdilution assay; assay type: functional; method in brief: as §1
Staphylococcus aureus [11] = test: Antibacterial activity against multidrug-resistant Staphylococcus aureus isolate 85 by broth microdilution assay; assay type: functional; method in brief: as §1
Staphylococcus aureus [12] = test: Antibacterial activity against multidrug-resistant Staphylococcus aureus isolate 3580 by broth microdilution assay; assay type: functional; method in brief: as §1
Staphylococcus aureus [13] = test: Antibacterial activity against multidrug-resistant Staphylococcus aureus isolate 1402 by broth microdilution assay; assay type: functional; method in brief: as §1
Staphylococcus aureus [14] = test: Antibacterial activity against multidrug-resistant Staphylococcus aureus isolate 417 by broth microdilution assay; assay type: functional; method in brief: as §1
Staphylococcus aureus [15] = test: Antibacterial activity against multidrug-resistant Staphylococcus aureus isolate 2490 by broth microdilution assay; assay type: functional; method in brief: as §1
Staphylococcus aureus [16] = test: Antibacterial activity against multidrug-resistant Staphylococcus aureus isolate 1136 by broth microdilution assay; assay type: functional; method in brief: as §1
Staphylococcus aureus [17] = test: Antibacterial activity against multidrug-resistant Staphylococcus aureus isolate 1717 by broth microdilution assay; assay type: functional; method in brief: as §1
Staphylococcus aureus [18] = test: Antibacterial activity against multidrug-resistant Staphylococcus aureus isolate 3589 by broth microdilution assay; assay type: functional; method in brief: as §1
Staphylococcus aureus [19] = test: Antibacterial activity against multidrug-resistant Staphylococcus aureus isolate 774 by broth microdilution assay; assay type: functional; method in brief: as §1
Staphylococcus aureus [20] = test: Antibacterial activity against multidrug-resistant Staphylococcus aureus ATCC 43300 infected in BALB/C mouse assessed as mouse survival at 50 mg/kg, ip bid measured after 5 days; assay type: functional, organism-based
Staphylococcus aureus [21] = test: Antibacterial activity against multidrug-resistant Staphylococcus aureus isolate 256 by broth microdilution assay; assay type: functional; method in brief: as §1
Staphylococcus aureus [22] = test: Antibacterial activity against multidrug-resistant Staphylococcus aureus isolate 200 by broth microdilution assay; assay type: functional; method in brief: as §1
Staphylococcus aureus [23] = test: Antibacterial activity against multidrug-resistant Staphylococcus aureus isolate 2224 by broth microdilution assay; assay type: functional; method in brief: as §1
Staphylococcus aureus [24] = test: Antibacterial activity against multidrug-resistant Staphylococcus aureus isolate 2901 by broth microdilution assay; assay type: functional; method in brief: as §1
Staphylococcus aureus [25] = test: Antibacterial activity against multidrug-resistant Staphylococcus aureus isolate 254 by broth microdilution assay; assay type: functional; method in brief: as §1
Staphylococcus aureus [26] = test: Antibacterial activity against multidrug-resistant Staphylococcus aureus isolate 2919 by broth microdilution assay; assay type: functional; method in brief: as §1
Staphylococcus aureus [27] = test: Antibacterial activity against multidrug-resistant Staphylococcus aureus ATCC 43300 infected in BALB/C mouse assessed as mouse survival at 25 mg/kg, ip bid measured on day 4 post infection (reference value: 50%); assay type: functional
Staphylococcus aureus [28] = test: Antibacterial activity against multidrug-resistant Staphylococcus aureus isolate 1749 by broth microdilution assay; assay type: functional; method in brief: as §1
Staphylococcus aureus [29] = test: Antibacterial activity against multidrug-resistant Staphylococcus aureus isolate 757 by broth microdilution assay; assay type: functional; method in brief: as §1
Staphylococcus aureus [30] = test: Antibacterial activity against multidrug-resistant Staphylococcus aureus isolate 3267 by broth microdilution assay; assay type: functional; method in brief: as §1

CO/N=C(\C(=O)N[C@@H]1C(=O)N2C(C(=O)O)=C(COC(N)=O)CS[C@H]12)c1ccco1 [CEFUROXIME]
MIC (Staphylococcus aureus [1]): 64 µg/mL (≈ 151 µM) | MIC (Staphylococcus aureus [2]): 256 µg/mL (≈ 603 µM) | MIC (Staphylococcus aureus [3]): 16 µg/mL (≈ 37.7 µM) | MIC (Staphylococcus aureus [4]): 2 µg/mL (≈ 4.71 µM) | MIC (Staphylococcus aureus [5]): 512 µg/mL (≈ 1210 µM) | MIC (Staphylococcus aureus [6]): 2 µg/mL (≈ 4.71 µM) | MIC (Staphylococcus aureus [7]): 1020 µg/mL (≈ 2410 µM) | MIC (Staphylococcus aureus [8]): 1020 µg/mL (≈ 2410 µM) | MIC (Staphylococcus aureus [9]): 8 µg/mL (≈ 18.9 µM) | MIC (Staphylococcus aureus [10]): 512 µg/mL (≈ 1210 µM) | MIC (Staphylococcus aureus [11]): 8 µg/mL (≈ 18.9 µM) | MIC (Staphylococcus aureus [12]): 1020 µg/mL (≈ 2410 µM) | MIC (Staphylococcus aureus [13]): 16 µg/mL (≈ 37.7 µM) | MIC (Staphylococcus aureus [14]): 1020 µg/mL (≈ 2410 µM) | MIC (Staphylococcus aureus [15]): 32 µg/mL (≈ 75.4 µM) | MIC (Staphylococcus aureus [16]): 512 µg/mL (≈ 1210 µM) | MIC (Staphylococcus aureus [17]): 16 µg/mL (≈ 37.7 µM) | MIC (Staphylococcus aureus [18]): 512 µg/mL (≈ 1210 µM) | MIC (Staphylococcus aureus [19]): 1020 µg/mL (≈ 2410 µM) | Activity (Staphylococcus aureus [20]): inactive | MIC (Staphylococcus aureus [21]): 256 µg/mL (≈ 603 µM) | MIC (Staphylococcus aureus [22]): 2 µg/mL (≈ 4.71 µM) | MIC (Staphylococcus aureus [23]): 8 µg/mL (≈ 18.9 µM) | MIC (Staphylococcus aureus [24]): 16 µg/mL (≈ 37.7 µM) | MIC (Staphylococcus aureus [25]): 1020 µg/mL (≈ 2410 µM) | MIC (Staphylococcus aureus [26]): 16 µg/mL (≈ 37.7 µM) | Activity (Staphylococcus aureus [27]): 70% | MIC (Staphylococcus aureus [28]): 16 µg/mL (≈ 37.7 µM) | MIC (Staphylococcus aureus [29]): 32 µg/mL (≈ 75.4 µM) | MIC (Staphylococcus aureus [30]): 256 µg/mL (≈ 603 µM)
